Test results from ChEMBL document CHEMBL1158052, “Tripfordines A-C, sesquiterpene pyridine alkaloids from Tripterygium wilfordii, and structure anti-HIV activity relationships of Tripterygium alkaloids” (J Nat Prod, 2006).
Converted amounts (≈) assume the structure as drawn. The source made the active and inactive calls. The calls are words filed in the database; no cut-off is given here.

Experiments:
[1] = tested on: Human immunodeficiency virus 1; experiment: Antiviral activity against HIV1 infected human H9 lymphocytes assessed as suppression of viral replication; assay type: functional, organism-based
Summary of the method: (§1)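 EC50 is the sample concentration that suppresses HIV replication by 50%. Cytotoxic IC50 is the concentration toxic to 50% of mock-infected cells. Therapeutic index is IC50 divided by EC50.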

[2] = Therapeutic index, ratio of IC50 for human H9 lymphocytes to EC50 for HIV1; conditions: HIV-1, read-out: Ratio IC50/EC50; summary of the method: as §1
[3] = tested on: A-431; experiment: Cytotoxicity against human A431 cells; assay type: functional, cell-based
[4] = tested on: A549; experiment: Cytotoxicity against human A549 cells; assay type: functional, cell-based
[5] = Cytotoxicity against human AR751 cells; assay type: functional, cell-based
[6] = tested on: HCT-8; experiment: Cytotoxicity against human HCT8 cells; assay type: functional, cell-based
[7] = tested on: H9; experiment: Cytotoxicity against mock-infected human H9 lymphocytes; assay type: cell-based
Summary of the method: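 Mock-infected cells, run alongside the HIV replication suppression assay, were exposed to test sample. IC50 was taken as the concentration toxic to 50% of the mock-infected cells.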

[8] = tested on: LNCaP; experiment: Cytotoxicity against human LNCAP cells; assay type: functional, cell-based
[9] = tested on: PC-3; experiment: Cytotoxicity against human PC-3 cells; assay type: functional, cell-based

| SMILES | Activity [1] | EC50 [1] | selectivity ratio [2] | further results |
| --- | --- | --- | --- | --- |
| CC(=O)OC[C@]12[C@H](OC(C)=O)[C@H](OC(C)=O)[C@@H]3[C@@H](OC(C)=O)[C@@]14O[C@@]3(C)COC(=O)c1cccnc1CCC(C)C(=O)O[C@@H]([C@H](OC(=O)c1ccco1)[C@@H]2OC(C)=O)[C@]4(C)O (some centres undefined) | inactive |  |  |  |
| CC(=O)O[C@@H]1[C@@H]2[C@@H](OC(C)=O)[C@@]34O[C@@]2(C)COC(=O)c2cnccc2C(C)C(C)C(=O)O[C@@H]([C@H](OC(C)=O)[C@H](OC(C)=O)[C@@]3(COC(=O)c2ccco2)[C@@H]1OC(C)=O)[C@]4(C)O (some centres undefined) | inactive |  |  |  |
| CC(=O)OC[C@]12[C@H](OC(C)=O)[C@H](OC(C)=O)[C@@H]3[C@@H](OC(=O)c4ccccc4)[C@@]14O[C@@]3(C)COC(=O)c1cccnc1C(C)C(C)C(=O)O[C@@H]([C@H](OC(C)=O)[C@@H]2OC(C)=O)[C@]4(C)O (some centres undefined) |  | 0.9 µg/mL (≈ 1.04 µM) |  |  |
| CC(=O)OC[C@]12[C@H](OC(C)=O)[C@H](OC(C)=O)[C@@H]3[C@@H](OC(C)=O)[C@@]14O[C@@]3(C)COC(=O)c1cccnc1CCC(C)(O)C(=O)O[C@@H]([C@H](OC(=O)c1ccccc1)[C@@H]2OC(C)=O)[C@]4(C)O (some centres undefined) [WILFORDINE] |  | < 0.1 µg/mL | > 200 |  |
| CC(=O)OC[C@]12[C@H](OC(C)=O)[C@H](OC(C)=O)[C@@H]3[C@@H](O)[C@@]14O[C@@]3(C)COC(=O)c1cccnc1C(C)C(C)C(=O)O[C@@H]([C@H](OC(C)=O)[C@@H]2OC(C)=O)[C@]4(C)O (some centres undefined) [NEOEUONYMINE] |  | 0.88 µg/mL (≈ 1.15 µM) | > 113 |  |
| COC(=O)C[C@@H]1C(=O)CCC(C)C(=O)O[C@@H]2[C@@H]3[C@@H](OC(C)=O)[C@@]45O[C@@]3(C)COC(=O)c3cccnc3C(C)C(C)C(=O)O[C@@H]([C@H](OC(C)=O)[C@H](OC(C)=O)[C@@]4(COC1=O)[C@@H]2OC(C)=O)[C@]5(C)O (some centres undefined) [TRIPTONINE A] |  | 2.5 µg/mL (≈ 2.64 µM) | > 39.4 |  |
| CC(=O)OC[C@]12[C@H](OC(C)=O)[C@H](OC(C)=O)[C@@H]3[C@@H](OC(=O)c4ccccc4)[C@@]14O[C@@]3(C)COC(=O)c1cccnc1C(C)C(C)C(=O)O[C@@H]([C@H](OC(=O)c1cccnc1)[C@@H]2OC(C)=O)[C@]4(C)O (some centres undefined) | inactive |  |  |  |
| CC(=O)OC[C@]12[C@H](OC(C)=O)[C@H](OC(C)=O)[C@@H]3[C@@H](OC(C)=O)[C@@]14O[C@@]3(C)COC(=O)c1cnccc1C(C)C(C)(O)C(=O)O[C@@H]([C@H](OC(=O)c1ccco1)[C@@H]2OC(C)=O)[C@]4(C)O (some centres undefined) [HYPOGLAUNINE B] |  | 0.1 µg/mL (≈ 0.114 µM) | > 1000 |  |
| COC(=O)C[C@@H]1C(=O)CC[C@H](C)C(=O)O[C@@H]2[C@@H]3[C@@H](OC(C)=O)[C@@]45O[C@@]3(C)COC(=O)c3cnccc3[C@@H](C)[C@@H](O)C(=O)O[C@@H]([C@H](OC(C)=O)[C@H](OC(C)=O)[C@@]4(COC1=O)[C@@H]2OC(C)=O)[C@]5(C)O [TRIPTONINE B] |  | < 0.1 µg/mL | > 1000 |  |
| CC(=O)O[C@@H]1[C@H](OC(C)=O)[C@@]2(COC(=O)c3ccco3)[C@H](OC(C)=O)C(=O)[C@@H]3[C@@H](OC(C)=O)[C@@]24O[C@@]3(C)COC(=O)c2cccnc2C(C)C(C)C(=O)O[C@@H]1[C@]4(C)O (some centres undefined) [HYPONINE B] |  | 0.1 µg/mL (≈ 0.123 µM) | > 1000 |  |
| CC(=O)OC[C@]12[C@H](OC(C)=O)[C@H](OC(C)=O)[C@@H]3[C@@H](OC(C)=O)[C@@]14O[C@@]3(C)COC(=O)c1cccnc1C(C)C(C)C(=O)O[C@@H]([C@H](OC(C)=O)[C@@H]2OC(C)=O)[C@]4(C)O (some centres undefined) [EUONYMINE] |  | 0.2 µg/mL (≈ 0.248 µM) |  |  |
| CC(=O)OC[C@]12[C@H](OC(C)=O)[C@H](OC(C)=O)[C@@H]3[C@@H](OC(C)=O)[C@@]14O[C@@]3(C)COC(=O)c1cccnc1CCC(C)(O)C(=O)O[C@@H]([C@H](OC(=O)c1ccco1)[C@@H]2OC(C)=O)[C@]4(C)O (some centres undefined) [WILFORTRINE] |  | < 0.1 µg/mL | > 1000 |  |
| CC(=O)OC[C@]12[C@H](OC(C)=O)[C@H](OC(C)=O)[C@@H]3[C@@H](O)[C@@]14O[C@@]3(C)COC(=O)c1cccnc1CCC(C)C(=O)O[C@@H]([C@H](OC(C)=O)[C@@H]2OC(C)=O)[C@@]4(C)O (some centres undefined) [TRIPFORDINE B] | inactive |  |  | IC50 [3]: > 4 µg/mL; IC50 [4]: > 4 µg/mL; IC50 [5]: > 4 µg/mL; IC50 [6]: > 4 µg/mL; IC50 [7]: > 25 µg/mL; IC50 [8]: > 4 µg/mL; IC50 [9]: > 4 µg/mL |
| CC(=O)OC[C@]12[C@H](OC(C)=O)[C@H](OC(C)=O)[C@@H]3[C@@H](OC(C)=O)[C@@]14O[C@@]3(C)COC(=O)c1cccnc1CCC(C)C(=O)O[C@@H]([C@H](OC(=O)c1ccccc1)[C@@H]2OC(C)=O)[C@]4(C)O (some centres undefined) | inactive |  |  |  |
| CC(=O)OC[C@]12[C@H](OC(C)=O)[C@H](OC(C)=O)[C@@H]3[C@@H](OC(C)=O)[C@@]14O[C@@]3(C)COC(=O)c1cccnc1CCC(C)(O)C(=O)O[C@@H]([C@H](O)[C@@H]2OC(C)=O)[C@@]4(C)O (some centres undefined) [TRIPFORDINE A] |  | 13.4 µg/mL (≈ 17.2 µM) | 1.9 | IC50 [3]: > 4 µg/mL; IC50 [4]: > 4 µg/mL; IC50 [5]: > 4 µg/mL; IC50 [6]: > 4 µg/mL; IC50 [7]: > 25 µg/mL; IC50 [8]: > 4 µg/mL; IC50 [9]: > 4 µg/mL |
| CC(=O)OC[C@]12[C@H](OC(C)=O)[C@H](OC(C)=O)[C@@H]3[C@@H](OC(C)=O)[C@@]14O[C@@]3(C)COC(=O)c1cccnc1C(C)C(C)C(=O)O[C@@H]([C@H](OC(=O)c1ccccc1)[C@@H]2OC(C)=O)[C@@]4(C)O (some centres undefined) [FORRESTINE] |  |  | > 208 |  |
| CC(=O)OC[C@]12[C@H](OC(C)=O)[C@H](OC(C)=O)[C@@H]3[C@@H](O)[C@@]14O[C@@]3(C)COC(=O)c1cnccc1C(C)C(C)C(=O)O[C@@H]([C@H](OC(C)=O)[C@@H]2OC(C)=O)[C@@]4(C)O (some centres undefined) [TRIPFORDINE C] | inactive |  |  | IC50 [3]: > 4 µg/mL; IC50 [4]: > 4 µg/mL; IC50 [5]: > 4 µg/mL; IC50 [6]: > 4 µg/mL; IC50 [7]: > 25 µg/mL; IC50 [8]: > 4 µg/mL; IC50 [9]: > 4 µg/mL |
| CC(=O)OC[C@]12[C@H](OC(C)=O)[C@H](OC(C)=O)[C@@H]3[C@@H](OC(=O)c4ccco4)[C@@]14O[C@@]3(C)COC(=O)c1cccnc1C(C)C(C)C(=O)O[C@@H]([C@H](OC(C)=O)[C@@H]2OC(C)=O)[C@]4(C)O (some centres undefined) [HYPONINE A] |  | 1 µg/mL (≈ 1.17 µM) |  |  |
| CC(=O)OC[C@]12[C@H](OC(C)=O)[C@H](OC(C)=O)[C@@H]3[C@@H](OC(C)=O)[C@@]14O[C@@]3(C)COC(=O)c1cccnc1C(C)C(C)C(=O)O[C@@H]([C@H](OC(=O)c1ccco1)[C@@H]2OC(C)=O)[C@]4(C)O (some centres undefined) [HYPONINE F] |  |  | > 2.8 |  |
| CC(=O)O[C@@H]1[C@@H]2[C@@H](OC(C)=O)[C@@]34O[C@@]2(C)COC(=O)c2cnccc2C(C)C(C)(O)C(=O)O[C@@H]([C@H](OC(C)=O)[C@H](OC(C)=O)[C@@]3(COC(=O)c2ccco2)[C@@H]1OC(C)=O)[C@]4(C)O (some centres undefined) [HYPOGLAUNINE A] |  |  | > 769 |  |
